Compound activity: PubChem BioAssay, Broad Institute
This is a sample that favours compounds with a hit; in the whole collection about 3.5% have one here.
esBAF inh: Bmi1 luciferase reporter increase in mESCs, primary screen, esBAF inhibitor project, mouse ES cells, Bmi1 luciferase knock-in, single point; 24 h; 100% = twice the neutral-well signal; reporter increase, % at 12.5 µM; 2% of 350,000 active; in the data active = activation above about 40%; inconclusive = no clear call, values can overlap the other calls;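 also: 0% = median of the plate's neutral control wells and 100% = double that signal; a rise in the Bmi1 reporter signal indicates esBAF inhibition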
ERAP1 HTS inh: human ERAP1 aminopeptidase inhibitors, primary screen, biochemical, single point, plate reader; 0.15% of 340,000 active; inhibition, % at 10.7 µM; recombinant ERAP1, Leu-AMC fluorescence, 60 min; Endoplasmic reticulum aminopeptidase 1 (Homo sapiens), Q9NZ08;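 active = mean replicate inhibition of at least 30%, or all replicates individually reaching that 30% level; inactive = mean below 30% and not every replicate reaching it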;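 also: 0% = neutral control wells and 100% = L-leucinethiol positive control wells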
Target sequence (Q9NZ08 whole entry, looked up): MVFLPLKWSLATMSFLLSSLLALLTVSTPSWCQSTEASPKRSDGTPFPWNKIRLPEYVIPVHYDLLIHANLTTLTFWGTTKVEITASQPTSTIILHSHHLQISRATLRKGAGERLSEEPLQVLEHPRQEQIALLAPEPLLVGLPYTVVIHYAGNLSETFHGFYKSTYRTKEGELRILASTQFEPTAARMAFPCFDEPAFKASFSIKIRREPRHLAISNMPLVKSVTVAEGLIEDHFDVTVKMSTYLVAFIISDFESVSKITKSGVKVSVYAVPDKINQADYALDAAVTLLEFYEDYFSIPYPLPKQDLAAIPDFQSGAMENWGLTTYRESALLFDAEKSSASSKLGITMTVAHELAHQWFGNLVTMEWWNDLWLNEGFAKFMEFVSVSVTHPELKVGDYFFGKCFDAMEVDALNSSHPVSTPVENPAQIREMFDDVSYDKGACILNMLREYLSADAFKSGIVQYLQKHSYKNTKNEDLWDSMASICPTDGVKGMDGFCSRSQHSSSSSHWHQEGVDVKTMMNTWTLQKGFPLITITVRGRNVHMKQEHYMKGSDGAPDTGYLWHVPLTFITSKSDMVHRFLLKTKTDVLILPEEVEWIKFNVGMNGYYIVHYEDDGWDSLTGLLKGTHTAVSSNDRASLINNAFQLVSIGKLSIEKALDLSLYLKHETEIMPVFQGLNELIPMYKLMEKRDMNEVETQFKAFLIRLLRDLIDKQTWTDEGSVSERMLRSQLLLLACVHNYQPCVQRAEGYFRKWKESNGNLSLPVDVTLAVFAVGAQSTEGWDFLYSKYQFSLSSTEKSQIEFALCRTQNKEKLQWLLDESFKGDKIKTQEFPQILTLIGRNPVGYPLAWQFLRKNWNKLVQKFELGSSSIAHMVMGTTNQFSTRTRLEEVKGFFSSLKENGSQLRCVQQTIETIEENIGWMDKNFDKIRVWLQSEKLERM
MITF act: activators of MITF-driven TRPM1 promoter reporter, primary screen, cell-based, SK-MEL-5, luciferase, single point; SK-MEL-5 TRPM1-promoter luciferase, 24 h; % of positive control, neutral wells = 0; activation, % at 12.5 µM; 0.75% of 300,000 active; AID 588334, 2011;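 active = mean activation of at least 80% with every replicate also reaching 80%; inconclusive = mean reaches 80% but some replicate falls short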;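 also: 0% = neutral control wells and 100% = parthenolide positive control wells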
Wnt act: Wnt/beta-catenin pathway activators, primary screen, cell-based, plate reader, single point; AID 743398, 2014; activation, % at 9.35 µM; Wnt/beta-catenin reporter cell assay, activator; 1.2% of 300,000 active; in the data active = activation above about 30%, passing the limit was not always enough; inconclusive = no clear call, values can overlap the other calls;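 also: 0% = neutral control wells and 100% = positive control wells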
Cneo AK release: Cryptococcus neoformans cell lysis inducers, primary screen, AK release luminescence, single concentration; C. neoformans lysis, adenylate kinase release luminescence, 4 h; normalised: neutral wells 0, clomiphene wells 100; lysis activity, % at 15 µM; 0.2% of 360,000 active;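 active = mean lysis activity across replicates of at least 80%, whatever share of replicates individually reach that level; inactive = mean lysis activity below 80%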
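read-out = cell lysis signal | test system = log-phase Cryptococcus neoformans yeast cells | input = cells at 5 × 10^6 per mL | medium = fresh YPD growth medium | signal = luminescent adenylate kinase detection reagent | timing = 4 h at 37 °C static, read 1 h later | dosing = single dose | controls = Clomiphene as positive lysis control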
Env fusion inh: inhibitors of HIV-1 Env-driven cell-cell fusion, primary screen, HeLa-JRFL effector, CEM21 target cells, luciferase; inhibition, % at 12.3 µM; 1.1% of 360,000 active; AID 651610, 2012;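 active = mean replicate inhibition score of at least 50 and every replicate individually at or above 50; inconclusive = only one of the two criteria met; inactive = mean below 50 and not all replicates reaching 50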;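 also: 0% = plate neutral controls and 100% = maraviroc near 300 nM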
* = called active by the depositor; u = inconclusive; x = not tested or not shown; ! = a repeat was not active; [ ] = dose if it differs, or a comment.

SMILES	esBAF inh	ERAP1 HTS inh	MITF act	Wnt act	Cneo AK release	Env fusion inh
CN(C)CCNc1ccc(CO)c2sc3ccc(O)cc3c(=O)c12	x	9.4	x	-9.3	x	-84.3
COc1ccc(-c2cn(Cc3ccc(C)cc3)nn2)cc1	79.0*	-3.3	85.7*	29.1	-0.8	-59.0
Nc1ccc2oc(-c3ccccn3)nc2c1	30.4	x	47.5	44.0*	-2.6	-55.0
O=C(c1ccc(C(F)(F)F)cc1)N1CCC(=O)N(C(COCc2ccccc2)Cc2ccccc2)CC1 (centres undefined)	-0.1	-3.4	5.2	2.4	3.0	63.3*
C(=N\Nc1nc(-c2ccccc2)cs1)/c1cccs1	x	x	50.7	56.2*	0.9	-211.2
CN(C)c1ccc2c(c1)[C@H]1C[C@H](CC(=O)NCc3ccccc3F)O[C@H](CO)[C@H]1O2	2.0	x	x	x	x	x
O=C1NC2(CCCCCC2)C(=O)N1Cc1ccc(Br)cc1	1.0	4.8	2.8	-1.1	-1.6	0.4
O=C(COc1ccccc1C(=O)c1cnn(-c2ccccc2)c1)Nc1ccc2ccccc2c1	82.3*	-0.4	113.6*	7.4	-1.8	-64.4
COCCn1c(=N)c(C(=O)NCc2ccco2)cc2c(=O)n3cc(C)ccc3nc21	-9.2	65.9*	4.2	5.5	0.1	-10.2
CC(C)c1ccc(OCc2ccc(C(=O)N(C)C)o2)cc1	57.0*	-4.6	91.4*	45.4*	-0.9	-63.2
Cc1ccc(-c2nc(CSCC(=O)NCc3cccnc3)c(C)o2)cc1	-12.2	x	x	x	-0.1	58.1*
CCC(=O)N1C[C@@H](O)COC[C@H]2O[C@@H](CC(=O)NCc3ccccc3Cl)CC[C@@H]21	-3.2	x	x	x	44.5	x
COc1ccc(/C=C/C(=O)N2CCC(c3ccccc3)C2)cc1 (centres undefined)	x	x	11.6	-1.7	x	-12.9
Cc1ccc(C(=O)CNc2ccc(C)c(Cl)c2)cc1	x	x	37.0	x	x	8.5
O=C1C=CC(=O)c2c(O)c(N3CCN(CCOCCO)CC3)c(Br)c(O)c21	x	2.0	-95.3	-0.7	x	60.7*
O=C(Cc1ccccn1)N1CC[C@@H]2[C@H]1c1cc(-c3cccc(F)c3)ccc1N[C@@H]2CO	11.7	0.1	x	x	12.3	x
COc1cc(CNCc2ccncc2)cc(Br)c1OCc1ccccc1F	-31.0	x	-21.0	x	-0.1	67.4*
CC1(C)CC(=O)C=C(c2ccc(-c3ccc(OC(F)(F)F)cc3)cc2)C1=O	56.4*	1.0	x	6.9	-1.8	-42.0
CCN(c1ccccc1)S(=O)(=O)c1ccc(C(=O)Nc2c(C)n(C)n(-c3ccccc3)c2=O)cc1	-2.2	-2.2	7.1	-3.6	1.1	57.1*
CC1(C)CC(=O)C=C(c2ccc(F)cc2OCc2ccccc2)C1	-2.6	-4.6	5.8	-0.6	1.6	76.9*
O=c1c2ccccc2sc2ccc(Cl)cc12	x	2.4	52.3	x	x	-41.9
CO[C@H]1CN(C)C(=O)c2cc(NS(=O)(=O)c3ccc(Cl)cc3)ccc2OC[C@@H](C)N(C)C[C@@H]1C	0.8	3.9	x	x	-6.3	60.9*[16.7 µM]
C[C@@H]1CN([C@@H](C)CO)C(=O)c2cc(NC(=O)Nc3ccc(C(F)(F)F)cc3)ccc2O[C@@H](C)CCCCO[C@@H]1CN(C)Cc1ccc(C(=O)O)cc1	-1.9	1.6	x	x	2.8	11.0[16.7 µM]
CC(C)C(=O)Nc1ccc2c(c1)C(=O)N(C)[C@H]1CC[C@H](CC(=O)NCCCN(C)C)O[C@H]1CO2	3.5	x	x	x	-2.4	20.8[16.7 µM]
COc1ccc2c(c1OC)C(=O)N(c1nccs1)C2	36.5	x	16.7	20.5	-1.8	x
SMILES	esBAF inh	ERAP1 HTS inh	MITF act	Wnt act	Cneo AK release	Env fusion inh
O=C(Nc1ccc2ccccc2c1)c1cccc(F)c1	49.9*	3.9	123.0*	45.6*	-3.8	-181.4
COc1ccc(/C=C/c2ccncc2)cc1	52.6*	x	73.8	45.7*	4.5	-456.1
COCC(=O)Nc1ccc2c(c1)C(=O)N(C)C[C@H](OC)[C@@H](C)CN(C)[C@@H](C)CO2	-5.9	-0.2	x	x	29.2	-0.5[16.7 µM]
CC(=O)c1cccc(NC(=O)c2sc3nc4n(c(=O)c3c2C)CCCCC4)c1	16.5	-0.7	22.5	0.5	4.8	-6.1
CC(C)C#Cc1ccc([C@@H]2[C@@H](CO)N3CCCCN(C(=O)Nc4ccccc4)C[C@@H]23)cc1	x	3.4	x	x	3.6	x
Oc1ccccc1-c1cc(-c2ccccc2)no1	36.9	x	51.2	x	-5.2	x
Cc1noc(C)c1S(=O)(=O)Nc1ccc2c(c1)C(=O)N([C@@H](C)CO)C[C@H](C)[C@@H](CN(C)C(=O)Nc1ccc3c(c1)OCO3)O2	-4.1	1.4	x	x	-1.1	x
CO[C@@H]1CN(C)C(=O)c2cc(NC(=O)C3CCCC3)ccc2OC[C@@H](C)N(C(=O)CC2CC2)C[C@@H]1C	-2.1	1.1	x	x	1.7	-1.7[16.7 µM]
c1ccc(Oc2cccc(OCCCCSc3ncccn3)c2)cc1	-2.6	x	4.0	-2.0	-2.4	13.3
O=C(C[C@H]1C[C@H]2c3cc(NC(=O)Nc4ccc(C(F)(F)F)cc4)ccc3O[C@H]2[C@@H](CO)O1)NCc1cc(F)ccc1F	-5.7	0.5	x	x	12.2	-0.6[16.7 µM]
C=C1CCN(C(CC(C)C)C(=O)OC)S(=O)(=O)c2ccccc21 (centres undefined)	-13.9	0.9	-6.1	-1.6	0.2	21.7
O=C(O)c1cncc(C#CCC2CCCCC2)c1	61.2*	4.9	46.6	-2.1	x	-3.0
Cc1cccc(C(=O)NNS(=O)(=O)c2ccc(F)cc2)c1	41.8*	-2.0	x	0.0	-1.8	-20.8
Cc1cccc(NC(=O)Cc2noc3ccccc23)c1	60.0*	x	x	x	0.2	-162.5
O=C(Nc1ccccc1)N1C[C@@H]2[C@H](c3ccccc31)[C@@H](CO)N2Cc1ccccc1	17.9	-1.5	x	x	-1.0	x
Cc1nn(Cc2ccccc2Cl)c(Cl)c1C(=O)NCCc1ccccc1	5.4	-3.3	60.3	47.1*	x	-57.4
C[C@@H]1CN([C@@H](C)CO)C(=O)c2cc(NC(=O)Nc3ccccc3)ccc2O[C@@H](C)CCCCO[C@H]1CN(C)CC1CCCCC1	-2.8	-1.3	x	x	3.6	4.4[16.7 µM]
O=C(CCc1ccccc1)Nc1cccc(NC(=O)CCc2ccccc2)c1	6.3	-0.8	-1.1	-1.7	-0.8	x
Cc1cc(C)cc(C(=O)Nc2cccnc2Cl)c1	-5.0	-0.5	-0.7	0.4	0.9	2.4
Cc1[nH]c(=O)c(C(=O)/C=C/c2ccccc2F)c2c1CCCC2	43.0*	0.1	-84.1	-4.6	-3.5	x
Nc1c(C(=O)Nc2ccc3c(c2)OCCO3)nnn1Cc1ccc(F)cc1	95.8*	1.8	116.4*	26.4	-0.5	-99.6
Cc1ccc(S(=O)(=O)c2nc(-c3ccccc3Br)oc2N(C)C)cc1	-7.4	0.4	10.1	-5.4	2.8	-16.4
O=C(Cc1ccccn1)NCC[C@@H]1CC[C@@H](NC(=O)Nc2ccc(Cl)cc2)[C@H](CO)O1	-10.8	5.1	x	x	1.6	x
CCN(CC)c1nc(Nc2ccccc2)nc(Oc2ccc(=O)n(C)n2)n1	-5.2	x	-6.2	5.9	-6.0	50.8
CCN1/C(=C/c2ccc3cc(C)ccc3[n+]2CC)Sc2cc(C)c(C)cc21	-74.8	32.6*	-69.7	-9.0	x	28.7
N#CC1=C(N)N2C(=C(C#N)C1c1cccc(Br)c1)Nc1ccccc12 (centres undefined)	x	0.3	-45.9	-33.8	x	64.8*
O=C(OCCN1CCOCC1)C(c1ccccc1)c1ccccc1	-1.6	x	-9.6	x	x	x
